High-throughput results (PubChem BioAssay)
TRAIL sens C8 – viability loss with TRAIL in NB7+C8 cells, primary screen, TRAIL sensitizer project, cell-based, ATPlite luminescence; 1% of 360,000 active; AID 624354, 2012; inhibition (viability loss, TRAIL sensitization), % at 10 µM;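 active = compounds causing at least 50% loss of cell viability in the single-dose screen, relative to plate controls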
PPC-1+TRAIL kill – compounds killing PPC-1 cancer cells with TRAIL present, primary screen, TRAIL potentiator project, ATPLite luminescence, uHTS. cell killing (% activity), % at 4 µM or 5 µM. PPC-1 cells + TRAIL, ATPLite viability luminescence. 0.41% of 220,000 active;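 active = cell killing above 50% in the first pass at 4 µM, then a duplicate retest at 5 µM averaging 50% or more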;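 also: plate controls were cells with TRAIL plus DMSO for no effect and medium-only wells lacking cells for full effect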
FLuc stim CS – FLuc activators, initial screening, artefact control for FLuc-dependent activation tests, biochemical, ATPlite luminescence; Luciferin 4-monooxygenase (Photinus pyralis), P08659; ATPlite luciferase biochemical, 10 min; 0 = ATP-free wells, 1 = DMSO control; activation factor at 10 µM; 200,000 tested, under 10 active; AID 1027, 2008;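 active = luciferase activation factor, scaled between plate controls, of at least 2 with compound at 10 µM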
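Assay system: Luciferase/luciferin detection reagent, cell-free biochemical luciferase assay / Also added: ATP substrate / Schedule: 10 min at ambient temperature / Measured by: luminescence measurement of luciferase light output / Benchmarks: low control with PBS replacing ATP, high control enzyme plus ATP without compound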
FLuc inh counter – firefly luciferase enzyme inhibitors, primary screen, artefact control for luciferase-based inhibitor screens, biochemical, luminescence, ATPLite; inhibition, % at 10 µM; Luciferin 4-monooxygenase (Photinus pyralis), P08659; 1.5% of 200,000 active; 10 min;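 active = inhibition above about 50% when tested at 10 µM, limit read from the data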
PPC-1 tox – cytotoxicity in PPC-1 cells, confirmation, cytotoxicity control for TRAIL apoptosis potentiator project, cell-based, ATP content luminescence. 50% of 1,200 active. cytotoxicity, % at 5 µM. shares compounds with PPC-1+TRAIL kill. PPC-1 viability, ATPlite luminescence, overnight;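 active = reconfirmed compounds whose average cytotoxicity reaches 50% or more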;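 also: 0% = DMSO-treated cells and 100% = wells holding medium but no cells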
The depositor's hits bear a star; nt = no result shown. This is a sample that favours compounds with a hit; in the whole collection about 1.6% have one here.

SMILES	TRAIL sens C8	PPC-1+TRAIL kill	FLuc stim CS	FLuc inh counter	PPC-1 tox
c1ccc(-n2nnc3c(N4CCOCC4)ncnc32)cc1	66*	44	0.2	84*	46
O=C1C2CCCN2C(=O)N1CCCCN1CCN(c2cccc(Cl)c2)CC1 (configuration not stated)	14	24	1.1	-5	nt
COCc1nnc(NC(=O)c2c(-c3c(Cl)cccc3Cl)noc2C)s1	12	nt	nt	nt	nt
COc1ccc(-c2nc(-c3cccs3)no2)cc1	63*	46	nt	nt	42
CCCN(CCO)C1CCN(CCc2ccccc2)CC1	10	nt	nt	nt	nt
O=[N+]([O-])c1ccc(N/N=C/c2sc(N3CCOCC3)nc2-c2ccccc2)c(S(=O)(=O)Nc2ccc(Cl)cc2)c1	10	35	1	4	40
O=C(CCn1cnc2ccccc2c1=O)Nc1cccc(Cl)c1	10	-18	1.1	-7	-35
CCCCOc1ccc(-c2nc(-c3cccnc3)no2)cc1	17	31	0.8	22	nt
CC(=O)Nc1cccc(-c2nc3ccc(NC(C)=O)cc3s2)c1	48	38	0.3	66*	28
O=C(/C=C/c1ccco1)Nc1ccc2c(c1)OCCO2	64*	64*	0.1	89*	63*
CCc1ccc(NC(=O)c2cnn3ccccc23)cc1	58*	50	0.2	78*	50*
CC1=CC(=C2C(=O)c3ccccc3C2=O)C=C(C)O1	26	14	1	2	nt
CCOC(=O)C(=O)N=Nc1c(O)n(C)c2ccccc12	-6	-4	1	-4	nt
COc1ccc(N/C=C/C(=O)c2ccc(Cl)cc2)cc1	43	21	0.7	35	nt
O=C(CSC(=S)N1CCCC1)Nc1ncc(Cl)cc1Cl	10	nt	nt	nt	nt
Cc1csc(NC(=O)c2ccc(C(=O)Nc3nc(C)cs3)cc2)n1	nt	4	nt	nt	nt
CNc1cc([N+](=O)[O-])ccc1N/C=C/C(=O)c1cccs1	-1	6	1	-4	nt
Fc1ccc(-c2cn3ccccc3n2)cc1	28	nt	nt	nt	nt
O=c1c2ccccc2cnn1Cc1ccc(Cl)c(Cl)c1	17	nt	nt	nt	nt
Fc1cccc(Cl)c1/C=C/c1cnc2ccccc2n1	3	nt	nt	nt	nt
Cc1cc(=O)[nH]c(N/N=C/c2sccc2C)n1	-4	9	0.9	10	nt
COCCCN1C(=O)C(CC(=O)NCCN2CCOCC2)CC(C(=O)N2CCOCC2)=C1C (configuration not stated)	-2	nt	nt	nt	nt
CCOC(=O)CSc1ncnc2c1cnn2-c1ccccc1	-8	18	0.8	16	nt
CC(C)(C)c1ccc(NC(=O)Nc2ccc(OCC(=O)N3CCOCC3)cc2)cc1	78*	63*	0.1	92*	63*
O=C(O)/C=C/C(=O)Nc1ccccc1C(=O)OCC(=O)c1ccc2c(c1)OCCO2	53*	78*	0	96*	79*
SMILES	TRAIL sens C8	PPC-1+TRAIL kill	FLuc stim CS	FLuc inh counter	PPC-1 tox
C=CCn1c(C)cc(C(=O)Cn2nc(C(=O)O)c3ccccc3c2=O)c1C	78*	47	0.1	92*	38
CCOC(=O)C1CCCN(C(=O)c2[nH]c(C(F)(F)F)nc2-c2ccccc2)C1 (configuration not stated)	-29	nt	nt	nt	nt
Clc1ccc(-c2nc(-c3ccccn3)no2)cc1Cl	78*	66*	0.1	88*	64*
O=C(N/N=C/c1ccc(N2CCOCC2)cc1)c1ccc(NS(=O)(=O)c2cccs2)cc1	21	30	0.6	36	nt
CC[n+]1c(/C=C2\Sc3ccccc3N2C)ccc2cccc(C)c21	25	36	1	2	26
COc1ccc2c(c1OC)C(=O)N(c1nccs1)C2	10	5	0.8	21	nt
Nc1ccc2nc(C3CCCCC3)[nH]c2c1	9	8	1	4	nt
O=[N+]([O-])c1cc2c(cc1Br)-c1ccccc1C2	1	nt	nt	nt	nt
COc1cccc(C(NC(C)=O)c2nc(-c3cccc(F)c3)cs2)c1 (configuration not stated)	5	nt	nt	nt	nt
Cc1cccc(NC(=S)NNC(=O)c2csc(C(C)C)c2)c1	20	23	0.5	54*	nt
Fc1ccc(-c2cnn3c(-c4ccncc4)ccnc23)cc1	54*	30	0.2	76*	20
